ERAP1 HTS inh: inhibitors of human ERAP1 aminopeptidase | actives 0.15% (n = 340,000) | recombinant ERAP1, Leu-AMC fluorescence, 60 min | Q9NZ08 | inhibition, % at 10.7 µM;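 active = mean replicate inhibition of at least 30%, or all replicates individually reaching that 30% level; inactive = mean below 30% and not every replicate reaching it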;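 note: 0% = neutral control wells and 100% = L-leucinethiol positive control wells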
ARNT-TACC3 inh: ARNT/TACC3 interaction disruption | actives 0.66% (n = 390,000) | Q9Y6A5 | AlphaScreen His-ARNT PAS-B/GST-TACC3 binding, luminescence; TACC3 fragment carries E629A point mutation | inhibition, % at 9.99 µM;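 active = mean inhibition of replicates at least 50% and at least half of replicates each reaching 50%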;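 note: 0% = complete ARNT plus TACC3 wells and 100% = ARNT alone without TACC3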
rRNA inh HTS: inhibitors of bacterial rRNA selective over humanized ribosomes. E. coli WT GFP vs humanized-ribosome RFP mutants, fluorescence, 24 h; hits give low values; DMSO median 0, no signal -100. GFP signal change (wild-type ribosome), % (concentration not given with the values). actives 1.6% (n = 350,000). AID 720706;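 active = significant combined selectivity score with lowered wild-type GFP, culture density cut under 30%, mutant RFP and density less affected; inactive = any of these conditions unmet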
S100A4 inh HTS: S100A4-myosin IIA interaction inhibition. inhibition, % at 10.7 µM. AID 652163. P26447. actives 0.14% (n = 360,000). S100A4/TAMRA-MyoIIA peptide fluorescence polarization;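 active = mean inhibition of at least 70% across replicates, with every replicate also reaching that level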
Target sequence (P26447 whole entry, looked up): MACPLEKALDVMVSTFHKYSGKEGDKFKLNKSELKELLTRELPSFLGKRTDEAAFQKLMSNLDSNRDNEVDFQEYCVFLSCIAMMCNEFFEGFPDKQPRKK
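assay system = human S100A4 monomer with TAMRA-labelled myosin IIA peptide | also added = labelled myosin peptide probe, 5 nM | incubation = 5 min between mix addition and reading | control set = DMSO and TFP controls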
Casp6 inh: caspase-6 (human) enzyme inhibition; P55212; actives 0.53% (n = 350,000); purified caspase-6, Z-VEID-R110 cleavage fluorescence; inhibition, % at 12.5 µM;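 active = mean inhibition across replicates at least about 35%, with every replicate also reaching that limit, limit read from the data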;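 note: 0% = median of neutral control wells and 100% = no fluorescence left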
Target sequence (P55212 24-179 limits assumed): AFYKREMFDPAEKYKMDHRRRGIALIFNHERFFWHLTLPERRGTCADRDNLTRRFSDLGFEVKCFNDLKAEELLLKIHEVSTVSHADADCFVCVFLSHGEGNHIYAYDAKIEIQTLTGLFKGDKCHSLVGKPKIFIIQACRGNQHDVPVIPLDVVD
Target sequence (P55212 194-293 limits assumed): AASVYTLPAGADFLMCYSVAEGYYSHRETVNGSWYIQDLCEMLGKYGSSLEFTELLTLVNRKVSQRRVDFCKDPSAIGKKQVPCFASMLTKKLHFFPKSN
PGC1a acetyl inh: lowers PGC1a acetylation signal in U2OS cells; AlphaScreen anti-acetyl-lysine; with virally co-expressed GCN5 acetyltransferase; inhibition, % at 15.6 µM; actives 0.17% (n = 350,000);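 active = every replicate shows inhibition of at least 40%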;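 note: 0% = neutral control wells and 100% = positive control wells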
The depositor's hits bear a star; . = no result shown. Compounds with a hit are over-represented: about 2.4% of the library has one in this group of screens.

SMILES	ERAP1 HTS inh	ARNT-TACC3 inh	rRNA inh HTS	S100A4 inh HTS	Casp6 inh	PGC1a acetyl inh
Cc1cc(C(=O)CSc2nnnn2-c2ccccc2)c(C)n1CCc1ccccc1	.	-4	.	.	.	-4
O=C(C[C@@H]1CC[C@@H]2[C@H](COC[C@H](O)CN2C(=O)c2ccc(F)cc2)O1)NC1Cc2ccccc2C1	-3	3	2	-22	-1	-9
CCOC(=O)C1CCCN(S(=O)(=O)c2nc3nc(C)cc(C)n3n2)C1 (stereo unspecified)	-2	-1	0	2	37*	.
CCCN(C)C[C@@H]1OCCCC[C@H](C)Oc2ccc(NC(=O)Cc3ccccc3)cc2C(=O)N([C@@H](C)CO)C[C@@H]1C	2	5	2	16	-6	5
Cc1ccc(C)c(NC(=O)CSc2c(C)n[nH]c2C)c1	-1	3	-55*	-2	3	9
Cc1cccc(Oc2nccc(C(F)(F)F)c2C(=O)Nc2ccc(F)cc2F)c1	.	-4	14	-3	2	85*
OC[C@@H]1[C@H](c2ccc(C#CC3CCCC3)cc2)[C@H]2CN(CCC(F)(F)F)CCCCN12	1	14	-58	-49	2	81*
Cc1noc(C)c1NC(=O)Nc1ccc2c(c1)C(=O)N([C@H](C)CO)C[C@H](C)[C@@H](CN(C)C)OCCCC[C@H](C)O2	.	.	9	.	.	0
CSCCC(C(=O)NCc1ccccc1)n1c(-c2ccc3c(c2)CCO3)nc2ccccc21 (stereo unspecified)	-2	.	-17*	-2	3	.
O=C(NCC[C@@H]1CC[C@H](NS(=O)(=O)c2ccccc2)[C@@H](CO)O1)c1cc(Cl)cc(Cl)c1	0	19	-5	33	-2	-11
Nc1c(-c2ccccc2)c(CSc2nc3ccccc3[nH]2)nn1-c1ccc(Cl)cc1	-1	2	-19*	1	-1	.
N=c1c2c(-c3ccccc3)c(-c3ccccc3)n(Cc3ccco3)c2ncn1CCCO	1	.	-52*	5	4	-23
O=C(C[C@@H]1C[C@@H]2c3cc(NC(=O)Nc4ccccc4F)ccc3O[C@@H]2[C@@H](CO)O1)NCc1ccc(Oc2ccccc2)cc1	3	7	0	-13	-2	84*
O=C1C=CC(=O)c2c(O)c(N3CCN(CCOCCO)CC3)c(Br)c(O)c21	2	17	.	15	97*	.
O=C(C[C@H]1C[C@@H]2c3cc(NC(=O)C4CCOCC4)ccc3O[C@@H]2[C@H](CO)O1)NCc1ccc2c(c1)OCO2	2	-3	2	24	-2	1
COc1cccc(Cl)c1NC(=O)N1CCN(c2ccnc3cc(Cl)ccc23)CC1	0	-1	-32*	-2	-1	.
Cc1cccc(NC(=O)c2cc(-c3ccc(C)c(C)c3O)n[nH]2)c1	-3	-13	-17*	4	2	-5
COc1ccc(CN(CC2CCC(C(=O)O)CC2)C(=S)Nc2ccc(C)c(Cl)c2)cc1 (stereo unspecified)	6	0	-33*	30	3	.
O=C(C[C@H]1CC[C@H](NC(=O)Nc2cc(F)ccc2F)[C@@H](CO)O1)Nc1ccc(-c2ccccc2)cc1	2	10	-7	6	2	4
CCOC(=O)C1=C(C)NC(C)=C(C(=O)OCC)C1C(=O)OCC(=O)NC(C)c1ccccc1 (stereo unspecified)	19	-4	1	-5	46*	.
CC(O)CNCCCOc1ccc(Cl)cc1C(C)(C)C (stereo unspecified)	3	-18	-41*	1	4	-14
CCCN(CC(=O)Nc1ccccc1C)C(=O)c1ccc(S(=O)(=O)N2CCCCCC2)cc1	1	31	-2	0	-2	-4
COc1ccc(C(=O)Oc2cc3c4c(c2)C(C)=CC(C)(C)N4C(=O)C3=O)cc1OC	.	0	.	.	.	.
Cc1[nH]n(-c2ccccc2)c(=O)c1/C=N/Nc1nncc(-c2ccccc2)n1	2	66*	-2	-5	-6	12
O=C(C1CCCC1)N1CC(=O)N2[C@H](CO)[C@@H](c3ccc(-c4ccccc4F)cc3)[C@@H]2C1	.	.	-12	.	.	.
O=C1CCCCn2cc(nn2)COC[C@@H](Cc2ccccc2)N1	.	.	5	.	.	.
C[C@@H]1CN([C@H](C)CO)C(=O)c2cc(/C=C/c3ccccc3)cnc2O[C@@H]1CN(C)C(=O)C1CC1	3	.	4	8	-2	4
C/C=C/c1cnc2c(c1)C(=O)N([C@H](C)CO)C[C@H](C)[C@@H](CN(C)S(=O)(=O)c1ccc(OC)cc1)O2	2	-2	-3	-14	1	5
COc1cc(CC2COC(c3ccc(O)c(OC)c3)C2COC(C)=O)ccc1O (stereo unspecified)	0	3	5	29	58*	8

Compound activity from PubChem.
